The source of these data is ChEMBL document CHEMBL1759995, “Potential CRF1R PET imaging agents: N-fluoroalkyl-8-(6-methoxy-2-methylpyridin-3-yl)-2,7-dimethyl-N-alkylpyrazolo[1,5-a][1,3,5]triazin-4-amines” (Bioorg Med Chem Lett, 2011).

In data set [1] the target is T1, Corticotropin-releasing factor receptor 1 (Rattus norvegicus, UniProt P35353).
T1 sequence (P35353 whole entry): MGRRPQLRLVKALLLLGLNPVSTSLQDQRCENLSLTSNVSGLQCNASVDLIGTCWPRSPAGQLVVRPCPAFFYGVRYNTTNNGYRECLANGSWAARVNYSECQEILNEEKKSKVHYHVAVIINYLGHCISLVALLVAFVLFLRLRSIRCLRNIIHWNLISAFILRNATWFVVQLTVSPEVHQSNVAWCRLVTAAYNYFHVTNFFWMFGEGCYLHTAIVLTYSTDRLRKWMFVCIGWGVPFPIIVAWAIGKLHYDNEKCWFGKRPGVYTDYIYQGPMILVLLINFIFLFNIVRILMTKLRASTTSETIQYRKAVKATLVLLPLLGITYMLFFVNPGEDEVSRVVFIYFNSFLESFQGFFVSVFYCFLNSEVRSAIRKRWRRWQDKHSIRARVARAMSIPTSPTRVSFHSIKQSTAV
In words: Displacement of [125I]-o-CRF from CRF1 receptor in rat frontal cortex by rapid filtration technique. In kind it is tissue-based. The essentials: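 Frozen rat frontal cortex homogenized in 50 mM HEPES (pH 7.0 at 23 °C) with MgCl2, EGTA, protease inhibitors, 0.005% Triton X-100, bacitracin and 0.1% ovalbumin; pellet washed twice by centrifugation at 32,000 g. Membranes (25 µg/well) incubated with 150 pM 125I-o-CRF and compounds 2 h at 21 °C. Bound ligand captured on PEI-treated GF/B filters, washed with ice-cold PBS/0.01% Triton. IC50 from inhibition of specific binding.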
For orientation: Loss of bound radioactivity is the signal in a displacement assay; it reports binding, not function.

A short description of data set [2]: Lipophilicity, log D of the compound in octanol-phosphate buffer at pH 7.4 by Shake flask method. In kind it is physicochemical. The essentials:
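Shake-flask partitioning between 25 mM phosphate buffer (pH 7.4) and octanol, both pre-saturated by mixing and standing overnight. A 1.0 mg sample dissolved in 1 mL octanol and added to 50 mL octanol-saturated buffer.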

In general, IC50 refers to the concentration that inhibits the measured activity by half. A low value points to greater potency. The term logD denotes the decadic logarithm of the distribution of all forms, ionised or not, between an organic phase and buffer at a given pH. Read a high logD as a more lipophilic compound. In data set [1], `CCN(CCF)c1nc(C)nc2c(-c3ccc(OC)nc3C)c(C)nn12` yielded an IC50 of 5.8 nM. The logD in data set [2] was 4.5.
`COCCN(CCF)c1nc(C)nc2c(-c3ccc(OC)nc3C)c(C)nn12` showed an IC50 in data set [1] of 5.5 nM. Further, the logD in data set [2] amounted to 4.6.
In the same order, the values of `CCN(CCCF)c1nc(C)nc2c(-c3ccc(OC)nc3C)c(C)nn12` are 1.6 nM and 4.8.
In turn, `COCCN(CCCF)c1nc(C)nc2c(-c3ccc(OC)nc3C)c(C)nn12` came in with an IC50 in data set [1] of 1.9 nM. The logD in data set [2] came out at 4.1.
On the same counts, the results for `COc1ccc(-c2c(C)nn3c(N(CCC#N)CCCF)nc(C)nc23)c(C)n1` are 6.5 nM and 3.5.
In the same order, the values of `COCCN(CCCF)c1nc(C)nc2c(-c3ccc(OC)nc3)c(C)nn12` are 35 nM and 3.4.
As for `COCCN(CCCF)c1nc(C)nc2c(-c3cnc(OC)nc3)c(C)nn12`, in data set [1], the IC50 worked out at 390 nM. In addition, in data set [2], the pH-dependent lipophilicity (logD) turned out to be 3.2.
Turning to `COCCN(CCCF)c1nc(C)nc2c(-c3cnc(OC)nc3OC)c(C)nn12`, the IC50 in data set [1] is > 10000 nM. For the same compound, in data set [2], the log distribution coefficient (logD) was determined as 1.8.
